The values below come from PubChem BioAssay.

Structures are written as SMILES. Activity calls are given as the source filed them. Unless noted, no rule for the calls is given here.

Assay [1] addresses Pantothenate synthetase (Mycobacterium tuberculosis (strain ATCC 25618 / H37Rv)) (UniProt P9WIL5). As to the kind of experiment: Recombinant Mtb pantothenate synthetase (PanC) inhibitors, coupled enzyme, confirmatory (AID 375).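 Also: 0% = full reaction with vehicle and 100% = no enzyme background.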 The following applies: coupled enzyme assay; at 10 µM, stronger effect = higher value.
Assay [2] is described as follows: reducers of endogenous Her2 protein level, primary screen, SKBR3 breast tumor cells, AlphaScreen, ATP viability (AID 461;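 active = Her2 level under about 52% in both replicate screens, with viability over 70% of control, limit read from the data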;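 as to Her2 level: lower value means less Her2 protein in the cells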;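 as to viability: percent of carrier control wells set as 100% viability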). The following applies: 18-24 h, measured here: SKBR3 viability, ATP luminescence, at 10 µM. In general terms: Alpha assays give light when donor and acceptor beads are brought close together.
The target of assay [3] is Receptor tyrosine-protein kinase erbB-2 (Homo sapiens) (UniProt P04626). The assay is described as above. The following applies: 18-24 h, at 10 µM, stronger effect = lower value.
Assay [4] in a line: SK-BR-3 cell growth inhibitors, pilot screen, 24 h, human (AID 572;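 active = viability at or below 10% of carrier control in both of two separate runs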;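 also: compound exposure lasted between 18 and 24 h rather than exactly 24 h; 100% = carrier-treated control wells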). The following applies: SK-BR-3 viability, CellTiter-Glo luminescence, at 10 µM, stronger effect = lower value.
The nature of assay [5]: HUVEC growth inhibition – cell-based, human, primary screen (AID 575;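 active = viability at or below 30% in both replicate assays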;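 also: 100% = median of untreated cell wells with 0.1% DMSO on each plate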). The following applies: HUVEC proliferation, CellTiter-Glo luminescence, 72 h; at 10 µM; stronger effect = lower value. The method, boiled down:
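System: primary human umbilical vein endothelial cells; Quantity: 1250 endothelial cells in each well; Buffer or medium: supplemented EBM, 2% fetal bovine serum; Doses: one dose, 10 µM final, 0.1% DMSO; Incubation: 72 h compound incubation; Technique: ATP-based CellTiter-Glo luminescent read; Evaluation: percent of median DMSO-control luminescence; Controls: vehicle and MePR control wells.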

The nature of assay [6]: growth inhibitors of H69AR lung tumor, primary screen, human, duplicate replicates (AID 580;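 active = viability at or under a set limit in both replicates, limit being median viability minus 3 SD, cut at about 48% in these data, passing the limit was not always enough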;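 also: 100% = mean luminescence of untreated wells and 0% = no signal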). The following applies: H69AR lung tumor cells viability, ATP luminescence, 72 h; at 10 µM; stronger effect = lower value.
The nature of assay [7]: reversal of MRP1-mediated doxorubicin resistance, pilot screen, H69AR cells, doxorubicin co-treatment (AID 601;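 active = viability loss from added drug above about 55%, and viability with drug at most 40%, in both replicates, limit read from the data, passing the limit was not always enough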). Conditions: CellTiter-Glo, 72 h, at 10 µM; for differential viability (reversal): stronger effect = higher value. (In general: Cellular ATP, detected with luciferase, serves as a proxy for viable cell number.)
The nature of assay [8]: 384-well plate pilot, post-Golgi transport modulator project, inhibition of yeast transport mutant growth (AID 636; in the data active = inhibition above about 31%). The following applies: absorbance 615 nm, about 18 h, stronger effect = higher value.
Assay [9] is described as follows: growth suppression of yeast trafficking mutant, preliminary HTS, modulators of trafficking downstream of Golgi apparatus project, 1536-format plate, OD 615 nm (AID 637; in the data active = inhibition above about 30%). Conditions: yeast transport mutant growth, absorbance 615 nm, 18 h; stronger effect = higher value.
[10] abbreviates: H69AR cells + 2 uM doxorubicin, measured here: viability with 2 uM doxorubicin, stronger effect = lower value.
The mark [11] stands for this setting: H69AR cells, compound alone cytotoxicity.

In general, inhibition refers to the relative decrease from the control value, in per cent. By viability is commonly meant a read-out of living cells in per cent, often relative to untreated cells.

Chain of Pantothenate synthetase (Mycobacterium tuberculosis (strain ATCC 25618 / H37Rv)) (P9WIL5 whole entry, looked up): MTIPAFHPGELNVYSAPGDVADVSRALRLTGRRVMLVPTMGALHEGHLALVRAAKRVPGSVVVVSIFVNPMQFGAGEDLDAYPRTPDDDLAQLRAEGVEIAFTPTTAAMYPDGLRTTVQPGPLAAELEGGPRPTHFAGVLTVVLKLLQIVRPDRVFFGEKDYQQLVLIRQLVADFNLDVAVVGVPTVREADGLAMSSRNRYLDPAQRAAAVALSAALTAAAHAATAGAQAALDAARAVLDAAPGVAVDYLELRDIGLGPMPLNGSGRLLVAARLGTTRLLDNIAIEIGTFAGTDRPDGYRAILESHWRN
Chain of Receptor tyrosine-protein kinase erbB-2 (Homo sapiens) (P04626 whole entry, looked up): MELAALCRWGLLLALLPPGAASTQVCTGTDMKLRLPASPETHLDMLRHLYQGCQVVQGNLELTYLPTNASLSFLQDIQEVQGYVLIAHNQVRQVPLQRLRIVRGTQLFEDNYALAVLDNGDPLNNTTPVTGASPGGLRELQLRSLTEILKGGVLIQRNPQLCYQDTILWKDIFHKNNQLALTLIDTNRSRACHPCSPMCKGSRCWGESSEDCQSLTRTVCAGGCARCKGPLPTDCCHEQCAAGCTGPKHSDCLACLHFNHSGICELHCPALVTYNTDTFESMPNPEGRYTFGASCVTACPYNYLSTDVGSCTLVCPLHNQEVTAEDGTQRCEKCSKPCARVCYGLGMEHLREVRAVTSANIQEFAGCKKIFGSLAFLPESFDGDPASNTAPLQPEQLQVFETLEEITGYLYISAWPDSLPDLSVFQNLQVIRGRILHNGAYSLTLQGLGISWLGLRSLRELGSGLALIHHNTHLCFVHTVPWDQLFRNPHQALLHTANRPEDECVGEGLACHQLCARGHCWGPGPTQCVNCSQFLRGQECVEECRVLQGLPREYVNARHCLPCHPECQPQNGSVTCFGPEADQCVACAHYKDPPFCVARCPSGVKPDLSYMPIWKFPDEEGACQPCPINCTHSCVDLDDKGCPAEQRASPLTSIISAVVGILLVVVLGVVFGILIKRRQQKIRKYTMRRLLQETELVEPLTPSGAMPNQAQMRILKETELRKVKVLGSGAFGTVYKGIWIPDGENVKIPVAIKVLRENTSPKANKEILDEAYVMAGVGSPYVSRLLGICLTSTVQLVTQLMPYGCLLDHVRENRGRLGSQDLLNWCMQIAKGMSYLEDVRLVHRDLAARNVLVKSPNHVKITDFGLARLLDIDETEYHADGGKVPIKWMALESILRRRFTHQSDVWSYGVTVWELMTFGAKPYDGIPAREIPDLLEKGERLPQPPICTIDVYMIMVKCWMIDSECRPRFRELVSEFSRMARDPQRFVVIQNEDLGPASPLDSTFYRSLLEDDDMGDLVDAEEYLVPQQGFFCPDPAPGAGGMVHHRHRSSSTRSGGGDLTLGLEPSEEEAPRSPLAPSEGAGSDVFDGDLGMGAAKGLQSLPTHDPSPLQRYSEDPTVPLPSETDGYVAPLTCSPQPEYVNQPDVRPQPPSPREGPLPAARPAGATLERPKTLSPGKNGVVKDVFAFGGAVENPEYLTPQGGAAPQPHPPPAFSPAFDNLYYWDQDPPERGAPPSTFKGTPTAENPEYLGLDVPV

`Cc1ccccc1NC(=O)C1CCC(C)(C(=O)O)C1(C)C` (stereo not drawn): in [1], the inhibition is 0% (inactive).

In the case of `CCN1C(=O)c2ccccc2S(=O)c2ccc(C(=O)NC3CC3)cc21` (stereo not drawn), the inhibition in assay [1] was 6% (inactive).

In the case of `C[C@@]1(CO)[C@H](O)CC[C@@]2(C)[C@H]1CC[C@H]1C[C@@H]3C[C@@]12CC[C@]3(O)CO`, the inhibition in assay [1] is 0% (inactive). For the same compound, the viability in assay [2] is 108%; in assay [4], 108% (inactive); in assay [5] it was 49.2% (inactive); in [6], 80.6% (inactive); in assay [7] (setting [10]), 109%; in assay [7] (setting [11]), 80.6%. The Her2 level in assay [3] was 81.5% (inactive). In [7] (H69AR cells + 2 uM doxorubicin), the differential viability (reversal) was -28.1% (inactive).

Regarding `Cc1cc(C)nc(SCC(=O)Nc2ccc(S(=O)(=O)Nc3nccs3)cc2)n1`, the inhibition in assay [1] was 0% (inactive).

For `Cc1ccc2cc(C(c3nnnn3CC3CCCO3)N3CCc4ccccc4C3)c(=O)[nH]c2c1` (stereo not drawn), the inhibition in [1] is 0% (inactive).

For `Cn1c(C(=O)NCC2CCCO2)cc2c(=O)[nH]c3ccccc3c21` (stereo not drawn), in assay [1], the inhibition was 8% (inactive).

Turning to `CC1(C)Cc2cccc(OCC(=O)O)c2O1`, the inhibition in assay [1] is 5% (inactive).

`Cc1ccc(S(=O)(=O)NCCNC(=O)c2ccccc2)cc1`: the inhibition in [1] is 4% (inactive).

Regarding `COc1cc(C2CC(=O)NC3=C2C(=O)CC(C)(C)C3)ccc1O` (stereo not drawn), in [1], the inhibition is 0% (inactive).

On to `Cn1c(=O)c(=O)n(C)c2cc(S(=O)(=O)N3CCCCC3)ccc21`, for which the inhibition in assay [1] is 14% (inactive).

Take `COc1cccc(C2CC(=O)Nc3cc4c(cc32)OCCO4)c1OC(C)C` (stereo not drawn): the inhibition in assay [1] is 1% (inactive).

As for `COc1ccc(-c2nc(CCNC(=O)c3ccco3)cs2)cc1OC`, in assay [1], the inhibition is 5% (inactive).

For `Cc1ccccc1Cn1cc(/C=N/n2cnnc2)c2ccccc21`, the inhibition in [1] is 0% (inactive).

With `O=c1c2c(nc3nc(CCc4ccccc4)[nH]n13)CCC2`, in assay [1], the inhibition was 9% (inactive).

With `Cc1ccccc1-c1nc(CS(=O)(=O)CC(=O)N(C)C2CCCCC2)c(C)o1`, the inhibition in assay [1] was 0% (inactive).

With `O=C(Sc1nnnn1C1CCCCC1)c1cccs1`, the inhibition in assay [1] is 0% (inactive).

In the case of `COc1ccc(C(=O)N2CCCC2=O)cc1`, in [1], the inhibition was 10% (inactive). Further, the viability in assay [2] was 110%; in assay [4], 110% (inactive); in assay [5], 119% (inactive); in [6] it was 103% (inactive); in assay [7] (setting [10]), 89.1%; in assay [7] (setting [11]), 103%. In addition, the Her2 level in assay [3] was 94.5% (inactive). Moreover, in [7] (H69AR cells + 2 uM doxorubicin), the differential viability (reversal) was 13.5% (inactive).

As to `CCN1CCN(Cc2nc3c(c(=O)[nH]c(=O)n3C)n2Cc2ccccc2Cl)CC1`, in assay [1], the inhibition was 2% (inactive).

Consider `CC(NC(=O)NC12CC3CC(CC(C3)C1)C2)C1CCCO1` (stereo not drawn), for which, in assay [1], the inhibition was 5% (inactive).

With `COc1ccc(OC)c(C(O)C(C)N)c1` (stereo not drawn), the inhibition in [1] was 0% (inactive). In addition, the viability was 104% in assay [2]; 104% (inactive) in assay [4]; 108% (inactive) in [5]; 98.1% (inactive) in [6]; 105% in assay [7] (setting [10]); 98.1% in assay [7] (setting [11]). Further, in [3], the Her2 level is 118% (inactive). In addition, the differential viability (reversal) in assay [7] (H69AR cells + 2 uM doxorubicin) is -7.17% (inactive).

For `Cc1ccc(NC(=O)C2CC=CCC2C(=O)N2CCCCC2)cc1` (stereo not drawn), the inhibition in [1] was 0% (inactive).

Consider `c1ccc2c(c1)OCC(C1=NCCN1)O2` (stereo not drawn), for which, in assay [1], the inhibition is 0% (inactive). For the same compound, the viability is 104% in assay [2]; 104% (inactive) in [4]; 108% (inactive) in assay [5]; 81.4% (inactive) in assay [6]; 72.2% in [7] (setting [10]); 81.4% in [7] (setting [11]). In assay [3], the Her2 level is 108% (inactive). Further, the differential viability (reversal) in [7] (H69AR cells + 2 uM doxorubicin) is 9.15% (inactive).

Consider `Cc1ccc(S(=O)(=O)N2CCOCC2)cc1C(=O)OCC(=O)N1CCc2ccccc2C1`, for which, in assay [1], the inhibition was 0% (inactive).

Consider `C=CCn1c(O)c(C(C)=Nc2ccc(N(CC)CC)cc2)c(=O)[nH]c1=O`, for which the inhibition in assay [1] is 1% (inactive); in assay [8] it was -2.08% (inactive); in assay [9] it was -8% (inactive). Moreover, the viability in [2] was 102%; in [4], 102% (inactive); in [5], 62.6% (inactive); in assay [6], 16.3% (active); in assay [7] (setting [10]) it was 79.7%; in [7] (setting [11]), 16.3%. The Her2 level in assay [3] was 105% (inactive). Moreover, the differential viability (reversal) in assay [7] (H69AR cells + 2 uM doxorubicin) was -63.3% (inactive).

`CCCCn1c(O)c(C(C)=Nc2cccc(C(=O)O)c2)c(=O)[nH]c1=O`: the inhibition in [1] was 0% (inactive); in assay [8] it was -2.11% (inactive); in assay [9], 9.02% (inactive). Also, the viability in assay [2] is 108%; in [4], 108% (inactive); in [5], 89.4% (inactive); in [6] it was 105% (inactive); in assay [7] (setting [10]), 100%; in assay [7] (setting [11]) it was 105%. Besides, in [3], the Her2 level is 106% (inactive). The differential viability (reversal) in [7] (H69AR cells + 2 uM doxorubicin) is 4.39% (inactive).

Take `Nc1ccnn1C1CCNCC1`: the inhibition in [1] was 2% (inactive); in [8] it was -4.25% (inactive); in assay [9], -2.06% (inactive). Besides, the viability in [2] was 88.5%; in [4] it was 88.5% (inactive); in [5], 97% (inactive); in [6], 107% (inactive); in assay [7] (setting [10]), 102%; in [7] (setting [11]), 107%. In [3], the Her2 level was 105% (inactive). Further, the differential viability (reversal) in assay [7] (H69AR cells + 2 uM doxorubicin) is 5.6% (inactive).
